Laboratory results published in ChEMBL document CHEMBL1821706, “Unprecedented citrinin trimer tricitinol B functions as a novel topoisomerase IIα inhibitor” (J Med Chem, 2011).
pIC50: −log10 of the molar value. The source made the active and inactive calls. No cut-off for these calls is given here.

Legend:
[1] = test system: HL-60; assay: Induction of apoptosis in human HL60 cells assessed as caspase 8 cleavage at 10 uM after 24 hrs by Western blotting preincubated for 2 hrs with 20 uM caspase 8 inhibitor Z-IETD-FMK; type: functional, cell-based
How it was run: (§1)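 HL60 cells were pretreated with 20 μM Z-IETD-FMK, Z-LEHD-FMK or Z-VAD-FMK, then cultured with 10 μM compound for 24 h. Cleaved PARP and caspases were probed by Western blot. Three independent experiments were run.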

[2] = test system: HCT-116; assay: Induction of apoptosis in human HCT116 cells assessed as Bid cleavage at 2.5 to 10 uM after 24 hrs by Western blotting; type: functional, cell-based
How it was run: (§2)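 Cells (2×10^5/mL) were exposed to 2.5–10 μM for 24 h, then whole-cell lysates were made. Pro-/cleaved caspase-3, caspase-8, pro-/cleaved caspase-9, PARP (116 kDa full length, 85 kDa fragment) and Bid were probed by Western blot with ECL detection.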

[3] = test system: HL-60; assay: Induction of apoptosis in human HL60 cells assessed as Bid cleavage at 2.5 to 10 uM after 24 hrs by Western blotting; type: functional, cell-based; how it was run: as §2
[4] = test system: HCT-116; assay: Induction of apoptosis in human HCT116 cells assessed as activation of caspase 9 at 2.5 to 10 uM after 24 hrs by Western blotting; type: functional, cell-based; how it was run: as §2
[5] = test system: HL-60; assay: Induction of apoptosis in human HL60 cells assessed as activation of caspase 9 at 2.5 to 10 uM after 24 hrs by Western blotting; type: functional, cell-based; how it was run: as §2
[6] = test system: HL-60; assay: Induction of apoptosis in human HL60 cells assessed as activation of caspase 8 at 2.5 to 10 uM after 24 hrs by Western blotting; type: functional, cell-based; how it was run: as §2
[7] = test system: HL-60; assay: Induction of apoptosis in human HL60 cells assessed as increase in cleaved caspase 3 levels after 24 hrs by Western blotting; type: functional, cell-based; how it was run: as §2
[8] = test system: HCT-116; assay: Induction of apoptosis in human HCT116 cells assessed as decrease in procaspase 3 expression after 24 hrs by Western blotting; type: functional, cell-based; how it was run: as §2
[9] = test system: HL-60; assay: Induction of apoptosis in human HL60 cells assessed as decrease in procaspase 3 expression after 24 hrs by Western blotting; type: functional, cell-based; how it was run: as §2
[10] = test system: HL-60; assay: Induction of apoptosis in human HL60 cells assessed as DNA ladder formation at 2.5 to 10 uM using Annexin-V/PI double-staining by flow cytometric analysis; type: functional, cell-based; settings: TDE = time-dependent effect
How it was run: (§3)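 HL60 cells were treated with 2.5, 5.0, 7.5 or 10.0 μM for 24 h for DNA ladder analysis, representative of three experiments. Apoptotic fractions were measured after 2.5–10 μM for 24 h, or 10 μM over a time course, by Annexin/PI staining and flow cytometry (early plus late apoptotic cells), as mean ± SD of three experiments.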

[11] = test system: HL-60; assay: Induction of apoptosis in human HL60 cells assessed as DNA ladder formation at 10 uM after 1.5 to 24 hrs using Annexin-V/PI double-staining by flow cytometric analysis; type: functional, cell-based; how it was run: as §3
[12] = test system: MCF7; assay: Drug resistance index, ratio of IC50 for adriyamycin-resistant human MCF7 cells to IC50 for human MCF7 cells; type: functional
[13] = test system: MCF7; assay: Cytotoxicity against adriyamycin-resistant human MCF7 cells over expressing P-glycoprotein after 72 hrs by SRB assay; type: functional, cell-based; settings: MCF7, 72 h
How it was run: (§4)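 Adherent human tumour lines were seeded and exposed in triplicate to graded compound concentrations at 37 °C for 72 h. Growth was read by sulforhodamine B staining. IC50 (50% growth inhibition) was obtained by the Logit method from at least three independent experiments and reported as mean ± SD.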

[14] = test system: HMEC; assay: Cytotoxicity against human HMEC cells after 72 hrs by MTT assay; type: cell-based
[15] = test system: MCF7; assay: Cytotoxicity against human MCF7 cells after 72 hrs by SRB assay; type: functional, cell-based; settings: MCF7, 72 h; how it was run: as §4
[16] = test system: A-431; assay: Cytotoxicity against human A431 cells after 72 hrs by SRB assay; type: functional, cell-based; settings: A-431, 72 h, pooled result: one value given for 15 cell lines, strains, targets or settings; how it was run: as §4
[17] = test system: KB; assay: Cytotoxicity against human KB cells after 72 hrs by SRB assay; type: functional, cell-based; how it was run: as §4
[18] = test system: HCT-116; assay: Cytotoxicity against human HCT116 cells after 72 hrs by SRB assay; type: functional, cell-based; settings: HCT-116, 72 h; how it was run: as §4
[19] = target: DNA topoisomerase 2-alpha (Homo sapiens) (UniProt P11388); assay: Inhibition of human topoisomerase 2alpha-mediated unwinding of linearized pBR322 assessed as DNA intercalation at 2 to 50 uM
How it was run: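 Unwinding (intercalation) test: EcoRI-linearized pBR322 (0.1 μg) incubated with compound and 2 units T4 DNA ligase in ligase buffer at 22 °C for 30 min. Stopped at 60 °C for 10 min, compound removed by phenol extraction, ligation products resolved on agarose gel.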

[20] = target: DNA topoisomerase 2-alpha (Homo sapiens) (UniProt P11388); assay: Inhibition of human topoisomerase 2alpha-mediated decatenation of kDNA after 30 mins by agarose gel electrophoresis in presence of ATP
How it was run: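 Decatenation of 0.25 μg kDNA by 0.75 unit topo IIα at 37 °C for 30 min. Stopped with SDS. Run on 1% agarose in TAE at 4 V/cm for 2 h and stained with ethidium bromide.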

[21] = target: DNA topoisomerase 2-alpha (Homo sapiens) (UniProt P11388); assay: Inhibition of human topoisomerase 2alpha-mediated relaxation of supercoiled pBR322 DNA after 30 mins by agarose gel electrophoresis
How it was run: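 Supercoiled pBR322 (0.25 μg) incubated with 0.75 unit topo IIα at 37 °C for 30 min. SDS stop. Supercoiled and relaxed forms resolved on 1% agarose/TAE, ethidium bromide stain.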

[22] = test system: HL-60; assay: Induction of apoptosis in human HL60 cells assessed as activation of caspase 9 at 10 uM after 24 hrs by Western blotting preincubated for 2 hrs with 20 uM caspase 9 inhibitor Z-LEHD-FMK; type: functional, cell-based; how it was run: as §1
[23] = test system: HL-60; assay: Induction of DNA damage in human HL60 cells assessed as increased histone H2AX expression at 20 uM agarose gel electrophoresis; type: functional, cell-based; settings: TDE = time-dependent effect
[24] = test system: HMEC; assay: Selectivity ratio of IC50 for human HMEC cells to IC50 for 786-O cells
[25] = test system: HMEC; assay: Selectivity ratio of IC50 for human HMEC cells to IC50 for Rh30 cells
[26] = test system: HMEC; assay: Selectivity ratio of IC50 for human HMEC cells to IC50 for HL60 cells
[27] = test system: HMEC; assay: Selectivity ratio of IC50 for human HMEC cells to IC50 for HCT116 cells
[28] = test system: HMEC; assay: Selectivity ratio of IC50 for human HMEC cells to IC50 for Bel7402 cells
[29] = test system: HMEC; assay: Selectivity ratio of IC50 for human HMEC cells to IC50 for MKN45 cells
[30] = test system: HMEC; assay: Selectivity ratio of IC50 for human HMEC cells to IC50 for PC3 cells
[31] = test system: HeLa; assay: Selectivity ratio of IC50 for human HMEC cells to IC50 for HeLa cells
[32] = test system: HMEC; assay: Selectivity ratio of IC50 for human HMEC cells to IC50 for KB cells
[33] = test system: MCF7; assay: Selectivity ratio of IC50 for human HMEC cells to IC50 for MCF7 cells
[34] = test system: HMEC; assay: Selectivity ratio of IC50 for human HMEC cells to IC50 for SKOV3 cells
[35] = test system: HMEC; assay: Selectivity ratio of IC50 for human HMEC cells to IC50 for A549 cells
[36] = test system: HCT-116; assay: Induction of apoptosis in human HCT116 cells assessed as accumulation at G0/G1 phase at 5 uM after 24 hrs using PI staining based flow cytometric analysis (reference value: 48.77%)

Sequence of DNA topoisomerase 2-alpha (Homo sapiens) (P11388 whole entry): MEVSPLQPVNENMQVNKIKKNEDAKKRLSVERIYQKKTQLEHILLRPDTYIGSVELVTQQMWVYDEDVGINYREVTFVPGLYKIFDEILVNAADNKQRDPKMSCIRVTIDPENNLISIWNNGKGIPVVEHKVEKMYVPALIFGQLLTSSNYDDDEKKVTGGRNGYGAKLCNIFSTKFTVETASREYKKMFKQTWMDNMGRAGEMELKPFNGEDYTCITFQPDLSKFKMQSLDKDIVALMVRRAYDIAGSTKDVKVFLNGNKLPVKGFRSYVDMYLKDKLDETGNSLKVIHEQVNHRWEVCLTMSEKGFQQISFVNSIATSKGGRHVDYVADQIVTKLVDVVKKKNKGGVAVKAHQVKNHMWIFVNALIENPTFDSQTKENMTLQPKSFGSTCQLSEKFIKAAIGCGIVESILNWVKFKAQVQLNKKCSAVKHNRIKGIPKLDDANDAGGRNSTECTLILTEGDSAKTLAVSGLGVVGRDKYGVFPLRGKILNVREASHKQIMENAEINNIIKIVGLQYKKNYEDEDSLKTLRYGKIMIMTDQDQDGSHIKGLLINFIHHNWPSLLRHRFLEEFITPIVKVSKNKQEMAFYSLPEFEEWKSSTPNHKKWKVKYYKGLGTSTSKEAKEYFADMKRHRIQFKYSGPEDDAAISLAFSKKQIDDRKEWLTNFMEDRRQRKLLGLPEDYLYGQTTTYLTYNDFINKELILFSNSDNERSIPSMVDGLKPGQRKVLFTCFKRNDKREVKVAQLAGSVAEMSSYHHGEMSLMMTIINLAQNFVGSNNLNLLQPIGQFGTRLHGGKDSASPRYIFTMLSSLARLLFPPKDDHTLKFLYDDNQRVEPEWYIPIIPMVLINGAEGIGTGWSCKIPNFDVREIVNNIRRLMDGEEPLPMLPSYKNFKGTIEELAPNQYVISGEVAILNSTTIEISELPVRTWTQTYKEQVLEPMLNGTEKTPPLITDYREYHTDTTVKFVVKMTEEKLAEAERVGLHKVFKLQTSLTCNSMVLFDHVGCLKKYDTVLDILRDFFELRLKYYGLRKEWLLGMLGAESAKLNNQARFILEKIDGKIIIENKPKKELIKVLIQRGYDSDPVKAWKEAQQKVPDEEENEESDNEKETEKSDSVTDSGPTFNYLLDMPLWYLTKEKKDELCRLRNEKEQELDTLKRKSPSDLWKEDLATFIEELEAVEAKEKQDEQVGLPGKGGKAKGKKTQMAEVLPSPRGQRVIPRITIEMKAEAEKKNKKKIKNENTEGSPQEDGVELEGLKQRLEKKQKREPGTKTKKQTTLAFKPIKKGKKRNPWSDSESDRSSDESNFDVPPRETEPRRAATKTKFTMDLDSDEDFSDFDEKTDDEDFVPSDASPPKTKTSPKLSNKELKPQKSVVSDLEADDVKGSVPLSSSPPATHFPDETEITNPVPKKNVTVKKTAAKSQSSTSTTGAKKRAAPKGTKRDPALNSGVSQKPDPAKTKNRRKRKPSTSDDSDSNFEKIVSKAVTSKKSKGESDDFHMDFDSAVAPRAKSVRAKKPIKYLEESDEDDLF

- inhibition [19]: Active
- inhibition [20]: Dose-dependent effect
- inhibition [21]: Dose-dependent effect
SMILES: COC1O[C@H](C)[C@@H](C)c2c(C)c3c(c(O)c21)[C@@H]1O[C@H](C)[C@@H](C)c2c(C)c(O)c([C@H]4O[C@H](C)[C@@H](C)c5c(C)c(O)cc(O)c54)c(c21)O3 (stereo partly specified) [TRICITRINOL B]
- Activity [1]: inactive
- Activity [2]: Active
- Activity [3]: Active
- Activity [4]: Active
- Activity [5]: Active
- Activity [6]: Active
- Activity [7]: Dose-dependent effect
- Activity [8]: Dose-dependent effect
- Activity [9]: Dose-dependent effect
- Activity [10]: tde
- Activity [11]: Active
- Ratio IC50 [12]: 1.28
- pIC50 [13]: 5.13
- pIC50 [14]: 5.10
- pIC50 [15]: 5.24
- pIC50 [16]: 5.32
- pIC50 [17]: 5.41
- pIC50 [18]: 5.32
- Activity [22]: Active
- Activity [23]: tde
- Ratio IC50 [24]: 2
- Ratio IC50 [25]: 2
- Ratio IC50 [26]: 2
- Ratio IC50 [27]: 2
- Ratio IC50 [28]: 2
- Ratio IC50 [29]: 2
- Ratio IC50 [30]: 2
- Ratio IC50 [31]: 2
- Ratio IC50 [32]: 2
- Ratio IC50 [33]: 2
- Ratio IC50 [34]: 2
- Ratio IC50 [35]: 2
- Activity [36]: 37.52%
